Columns and labels:
Mus musculus [1] = organism: Mus musculus; test: Inhibitory effect against contraction induced by PGF2-alpha in the isolated mouse uterus at a concentration of 10 E -5 M; type: functional
Outline: (§1)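 Uterine strips were equilibrated 30 min, then given two 5-min control responses to PGF2α (10^-7 M), each followed by a 20-min washout. The test agent was in the bath 5 min before 10^-7 M PGF2α was added. The integrated contractile force over 5 min was taken as a % of the mean of the two controls. Agents were dissolved in 0.25 N NaOH and diluted with water to pH 7.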

Mus musculus [2] = organism: Mus musculus; test: Compounds were evaluated for the percent recovery of the contraction induced by PGF2-alpha in the isolated mouse uterus at a concentration 10 E -4 M; type: functional, tissue-based
Outline: (§2)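 Recovery after PGF2α challenge: following a 5-min PGF2α (10^-7 M) response with the test agent present, the tissue was washed 20 min with physiological medium, then re-exposed to 10^-7 M PGF2α for 5 min. The integrated contractile force was expressed as a % of the mean of two initial control PGF2α responses.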

Mus musculus [3] = organism: Mus musculus; test: Compounds were evaluated for the percent recovery of the contraction induced by PGF2-alpha in the isolated mouse uterus at a concentration 10 E -5 M; type: functional; outline: as §2
Mus musculus [4] = organism: Mus musculus; test: Inhibitory effect against contraction induced by PGF2-alpha in the isolated mouse uterus at a concentration of 10 E -4 M; type: functional; outline: as §1
Mus musculus [5] = organism: Mus musculus; test: Compounds were evaluated for the percent recovery of the contraction induced by KCL in the isolated mouse uterus at a concentration 10 E -5M; type: functional
Outline: (§3)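 KCl (54 mM) served as agonist in the uterine strip. After the 5-min KCl response with the test agent present, the tissue was washed 20 min and challenged again with KCl for 5 min. The recovery response was expressed as integrated force, as a % of the mean of two initial control KCl responses.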

Mus musculus [6] = organism: Mus musculus; test: Inhibitory effect against contraction induced by PGF2-alpha in the isolated mouse uterus at a concentration of 10 E -6 M; type: functional; outline: as §1
Mus musculus [7] = organism: Mus musculus; test: Compounds were evaluated for the percent recovery of the contraction induced by KCL in the isolated mouse uterus at a concentration 10 E -6M; type: functional; outline: as §3
Mus musculus [8] = organism: Mus musculus; test: Compounds were evaluated for the percent recovery of the contraction induced by PGF2-alpha in the isolated mouse uterus at a concentration 3X 10 E -5 M; type: functional; outline: as §2
Mus musculus [9] = organism: Mus musculus; test: (§4) Inhibitory effect for the contraction induced by BaCl2 in [Ca2+] free buffer in the isolated mouse uterus at a concentration 10 E -4 M.; type: functional
Outline: (§5)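 BaCl2 (2.2 × 10^-4 M) stimulated the uterine strip, in Ca2+-containing or Ca2+-free buffer. Two 5-min control responses were taken, each with a 20-min washout. The test agent was added 5 min before BaCl2. The integrated contractile force was expressed as a % of the mean control response.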

Mus musculus [10] = organism: Mus musculus; test: Inhibitory effect against contraction induced by KCL in the isolated mouse uterus at a concentration of 10 E -4 M; type: functional
Outline: (§6)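 KCl (54 mM) replaced PGF2α as the stimulus. After 30-min equilibration, two 5-min control KCl responses were taken, each with a 20-min washout. The test agent was then preincubated 5 min before KCl was added. The integrated force over 5 min was expressed as a % of the mean of the two controls. Compounds were in NaOH, neutralised to pH 7.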

Mus musculus [11] = organism: Mus musculus; test: Inhibitory effect against contraction induced by KCL in the isolated mouse uterus at a concentration of 10 E -6 M; type: functional; outline: as §6
Mus musculus [12] = organism: Mus musculus; test: (§7) Inhibitory effect for the contraction induced by BaCl2 in [Ca2+] containing buffer in the isolated mouse uterus at a concentration 10 E -4 M.; type: functional; outline: as §5
Mus musculus [13] = organism: Mus musculus; test: Inhibitory effect against contraction induced by PGF2-alpha in the isolated mouse uterus at a concentration of 3X10 E -5 M; type: functional; outline: as §1
Mus musculus [14] = organism: Mus musculus; test: Compounds were evaluated for the percent recovery of the contraction induced by KCL in the isolated mouse uterus at a concentration 10 E -4 M; type: functional; outline: as §3
Mus musculus [15] = organism: Mus musculus; test: as §4; type: functional; outline: as §5; remark: listed apart in the source
Mus musculus [16] = organism: Mus musculus; test: Inhibitory effect against contraction induced by KCL in the isolated mouse uterus at a concentration of 10 E -5 M; type: functional; outline: as §6
Mus musculus [17] = organism: Mus musculus; test: as §7; type: functional; outline: as §5; remark: listed apart in the source
Mus musculus [18] = organism: Mus musculus; test: Compounds were evaluated for the percent recovery of the contraction induced by PGF2-alpha in the isolated mouse uterus at a concentration 10 E -6 M; type: functional; outline: as §2
Mus musculus [19] = organism: Mus musculus; test: Inhibitory effect against contraction induced by PGF2-alpha in the isolated mouse uterus at a concentration of 10 E -4M; type: functional; outline: as §1

| Structure (SMILES) | inhibition at 10 µM (Mus musculus [1]) [%] | Recovery (Mus musculus [2]) [%] | Recovery (Mus musculus [3]) [%] | inhibition at 100 µM (Mus musculus [4]) [%] | Recovery (Mus musculus [5]) [%] | inhibition at 1 µM (Mus musculus [6]) [%] | Recovery (Mus musculus [7]) [%] | Recovery (Mus musculus [8]) [%] | Recovery (Mus musculus [9]) [%] | inhibition at 100 µM (Mus musculus [10]) [%] | inhibition at 1 µM (Mus musculus [11]) [%] | Recovery (Mus musculus [12]) [%] | inhibition at 30 µM (Mus musculus [13]) [%] | Recovery (Mus musculus [14]) [%] | inhibition at 100 µM (Mus musculus [15]) [%] | inhibition at 10 µM (Mus musculus [16]) [%] | inhibition at 100 µM (Mus musculus [17]) [%] | Recovery (Mus musculus [18]) [%] | inhibition at 100 µM (Mus musculus [19]) [%] |
| --- | --- | --- | --- | --- | --- | --- | --- | --- | --- | --- | --- | --- | --- | --- | --- | --- | --- | --- | --- |
| CCCC1(CCC(=O)O)Cc2cc(OCc3ccccc3)ccc2C1=O (stereo not drawn) | 6.4 | 85.3 | 85.5 | 42 |  |  |  |  |  |  |  |  |  |  |  |  |  |  |  |
| CCCCC1(CCC(=O)O)Cc2cc(OCc3ccccc3)ccc2C1O (stereo not drawn) | 0.5 | 104 | 91.7 | 20.4 |  |  |  |  |  |  |  |  |  |  |  |  |  |  |  |
| CCC[C@@]1(CCC(=O)O)Cc2cc(OCc3ccccc3)c(OCc3ccccc3)cc2[C@H]1O | 17.2 | 82.8 | 81.8 | 67.1 | 84.2 | 0 | 86.1 | 79.7 | 39.4 | 53.2 | 1.2 | 105 | 36.4 | 85.8 | 88.2 | 9.4 | 48.1 | 88.7 |  |
| CCC1(CCC(=O)O)Cc2cc(OCc3ccccc3)ccc2C1=O (stereo not drawn) | 27.3 | 70.4 | 69.3 |  |  |  |  |  |  |  |  |  |  |  |  |  |  |  | 44.4 |
| O=C(O)CCC1(CCC(=O)O)Cc2cc(OCc3ccccc3)ccc2C1=O | 10.5 | 91.1 | 79.9 | 6.5 | 106 |  |  |  |  | 1.9 |  |  |  | 105 |  | 8.3 |  |  |  |
